SMILES strings stand for the structures. Activity calls are given as the source filed them. The rule behind the calls is not given here.

The first assay addresses Human immunodeficiency virus type 1 reverse transcriptase (Human immunodeficiency virus 1) (UniProt Q72547). Nature of the assay: Ratio of compound IC50 to 5a3 IC50 for HIV1 reverse transcriptase.
As to `O=c1cc(Cc2ccccc2)nc(SCCCc2ccccc2)[nH]1`, the Ratio IC50 worked out at 45.

A further assay shares this target. Nature of the assay: Inhibition of HIV1 reverse transcriptase up to 100 uM by ELISA. An outline of the steps: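 RT assay on a poly(rA)/oligo(dT)15 homopolymer template with HIV antigen-detection ELISA read-out. Compounds were tested for loss of RT activity at concentrations up to 100 µM. Values are means of three separate experiments, with triplicate variation under 15%.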
Regarding `Cc1c(Cc2ccccc2)nc(SCc2ccc3ccccc3c2)[nH]c1=O`, the inhibition result was “inactive”. The same measure, in the same setting: for `C=CCSc1nc(Cc2ccccc2)c(C)c(=O)[nH]1` the value was “inactive”. The same measure, in the same setting: for `O=c1cc(Cc2ccccc2)nc(SCc2ccccc2)[nH]1` the value was “inactive”; for `CC(C)(C)c1ccc(CSc2nc(Cc3ccccc3)cc(=O)[nH]2)cc1`, “inactive”; for `O=c1cc(Cc2ccccc2)nc(SCc2ccc3ccccc3c2)[nH]1`, “inactive”. On the same count and under the same terms, for `Cc1c(Cc2ccccc2)nc(SCc2ccccc2)[nH]c1=O` the value was “inactive”. As for `Cc1cccc(CSc2nc(Cc3ccccc3)c(C)c(=O)[nH]2)c1`, the inhibition result is “inactive”. Same read-out and setting: for `Cc1c(Cc2ccccc2)nc(SCc2ccc(C(C)(C)C)cc2)[nH]c1=O` the value was “inactive”.

The target in another assay is Human immunodeficiency virus type 1 reverse transcriptase (Human immunodeficiency virus 1, UniProt Q72547). Nature of the assay: Inhibition of HIV1 reverse transcriptase by ELISA. The gist of the method: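 HIV-1 reverse transcriptase activity measured with a poly(rA)/oligo(dT)15 homopolymer template and read by HIV antigen-detection ELISA.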
Consider `Cc1cccc(CSc2nc(Cc3ccccc3)c(Br)c(=O)[nH]2)c1`, for which the IC50 came to 26.7 µM. The same measure, in the same setting: in the case of `O=c1[nH]c(SCc2ccccc2)nc(Cc2ccccc2)c1I` it was 10.1 µM; in that of `CCOCSc1nc(Cc2ccccc2)c(C)c(=O)[nH]1`, 51.7 µM; in that of `COc1cccc(CSc2nc(Cc3ccccc3)c(C)c(=O)[nH]2)c1`, 48.7 µM. The same measure, in the same setting: for `CC(C)(C)c1ccc(CSc2nc(Cc3ccccc3)c(I)c(=O)[nH]2)cc1` the value was 5.62 µM; for `Cc1cccc(CSc2nc(Cc3ccccc3)c(I)c(=O)[nH]2)c1`, 3.03 µM; for `CCOCn1c(Cc2ccccc2)c(C(C)C)c(=O)[nH]c1=O` [EMIVIRINE], 0.15 µM. On the same count and under the same terms, in the case of `Cc1ccccc1CSc1nc(Cc2ccccc2)c(Br)c(=O)[nH]1` it was 24.9 µM; in that of `O=c1[nH]c(SCCCc2ccccc2)nc(Cc2ccccc2)c1I`, 0.18 µM; in that of `O=c1cc(Cc2ccccc2)nc(SCCc2ccccc2)[nH]1`, 17.4 µM. `CC(Sc1nc(Cc2ccccc2)cc(=O)[nH]1)c1ccccc1` (centres undefined) gave an IC50 of more than 100 µM. The compound `O=c1cc(Cc2ccccc2)nc(SCOCc2ccccc2)[nH]1` had an IC50 of 12.1 µM. That is a double-digit micromolar value. As to `COc1cccc(CSc2nc(Cc3ccccc3)c(I)c(=O)[nH]2)c1`, the half-maximal inhibitory concentration (IC50) turned out to be 8.29 µM. Consider `Cc1ccccc1CSc1nc(Cc2ccccc2)c(I)c(=O)[nH]1`, for which the half-inhibitory concentration (IC50) is 4.16 µM. Compared with the last compound, the IC50 is about 2-fold lower. The same measure, in the same setting: for `CCOCSc1nc(Cc2ccccc2)cc(=O)[nH]1` the value was more than 100 µM; for `O=c1[nH]c(SCCc2ccccc2)nc(Cc2ccccc2)c1I`, 2.4 µM; for `Cc1c(Cc2ccccc2)nc(SCCCc2ccccc2)[nH]c1=O`, 2.93 µM. The compound `Cc1cccc(CSc2nc(Cc3ccccc3)cc(=O)[nH]2)c1` yielded a half-inhibitory concentration (IC50) of 91.1 µM. Same read-out and setting: in the case of `O=c1[nH]c(SCc2ccc3ccccc3c2)nc(Cc2ccccc2)c1Br` it was 12.3 µM. Turning to `Cc1ccccc1CSc1nc(Cc2ccccc2)c(C)c(=O)[nH]1`, the IC50 was more than 100 µM. On the same count and under the same terms, for `COc1cccc(CSc2nc(Cc3ccccc3)cc(=O)[nH]2)c1` the value was 90.8 µM; for `O=c1[nH]c(SCc2ccc3ccccc3c2)nc(Cc2ccccc2)c1I`, 2.04 µM; for `O=c1[nH]c(SCCc2ccccc2)nc(Cc2ccccc2)c1Br`, 13.9 µM. On the same count and under the same terms, in the case of `Cc1c(Cc2ccccc2)nc(SCOCc2ccccc2)[nH]c1=O` it was 19 µM; in that of `O=c1cc(Cc2ccccc2)nc(SCCCc2ccccc2)[nH]1`, 8.17 µM; in that of `C=CCSc1nc(Cc2ccccc2)cc(=O)[nH]1`, more than 100 µM.

Compound `Cc1c(Cc2ccccc2)nc(SC(C)c2ccccc2)[nH]c1=O` (centres undefined) displayed a half-inhibitory concentration (IC50) of more than 100 µM. Still for that read-out and setting: in the case of `Cc1ccccc1CSc1nc(Cc2ccccc2)cc(=O)[nH]1` it was 47.7 µM; in that of `Cc1c(Cc2ccccc2)nc(SCCc2ccccc2)[nH]c1=O`, 59.6 µM.

A further assay addresses Human immunodeficiency virus type 1 reverse transcriptase (Human immunodeficiency virus 1) (UniProt Q72547). As to the kind of experiment: Ratio of nevirapine IC50 to compound IC50 for HIV1 reverse transcriptase.
For `O=c1[nH]c(SCCCc2ccccc2)nc(Cc2ccccc2)c1I`, the Ratio IC50 came out at 23.

(Values after ChEMBL document CHEMBL1158529, “Synthesis and biological evaluation of novel C5 halogen-functionalized S-DABO as potent HIV-1 non-nucleoside reverse transcriptase inhibitors” (Bioorg Med Chem, 2010).)
